In the library only some 1.9% were active in any assay of this set; here they are far more common.
M4 antag – human M4 muscarinic receptor antagonists, primary screen, CHO cells, Fluo-8 calcium fluorescence. 360,000 tested, 0.73% active. inhibition, % at 3 µM. Muscarinic acetylcholine receptor M4 (Homo sapiens), P08173. CHO-hM4 cells, ACh EC80;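 active = inhibition above its plate's cutoff, the mean inhibition of sample wells plus 3 SD, cut at about 27% in these data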;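 note: 0% = acetylcholine EC80 with DMSO and 100% = DMSO without agonist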
M4 PAM – human M4 muscarinic receptor positive allosteric modulators, primary screen, CHO-K1 cells, Fluo-8 calcium fluorescence; Muscarinic acetylcholine receptor M4 (Homo sapiens), P08173; CHO-K1 hM4/Gqi5, ACh EC20; 0% = ACh EC20, 100% = maximal ACh; activation, % at 3 µM; 360,000 tested, 0.4% active;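 active = activation above its plate's cutoff, the mean activation of sample wells plus 3 SD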
M5 antag – human M5 muscarinic receptor antagonists, primary screen, CHO cells, Fluo-8 calcium fluorescence. 360,000 tested, 0.59% active. inhibition, % at 3 µM. AID 624040, 2012. Muscarinic acetylcholine receptor M5 (Homo sapiens), P08912. CHO-hM5 cells, ACh EC80;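 active = inhibition above a per-plate cutoff, the mean of that plate's test compounds plus 3 SD, cut at about 27% in these data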;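 note: 0% = acetylcholine EC80 with DMSO and 100% = DMSO without agonist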
Target sequence (P08912 whole entry, looked up): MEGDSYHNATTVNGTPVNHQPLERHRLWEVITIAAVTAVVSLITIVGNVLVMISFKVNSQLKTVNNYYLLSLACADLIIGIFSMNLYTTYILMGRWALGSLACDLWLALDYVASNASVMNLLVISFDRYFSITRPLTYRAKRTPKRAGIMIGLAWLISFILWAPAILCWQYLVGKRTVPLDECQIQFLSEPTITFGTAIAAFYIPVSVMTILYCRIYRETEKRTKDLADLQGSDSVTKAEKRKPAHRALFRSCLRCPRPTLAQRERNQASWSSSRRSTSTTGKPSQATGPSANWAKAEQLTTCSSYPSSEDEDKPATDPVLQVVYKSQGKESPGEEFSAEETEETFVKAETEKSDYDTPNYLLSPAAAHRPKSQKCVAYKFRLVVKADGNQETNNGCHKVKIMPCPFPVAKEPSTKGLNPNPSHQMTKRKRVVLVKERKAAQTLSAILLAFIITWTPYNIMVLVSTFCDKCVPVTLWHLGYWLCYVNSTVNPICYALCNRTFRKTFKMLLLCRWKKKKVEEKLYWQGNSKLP
CHRM5 agonist – human M5 muscarinic receptor agonists, primary screen, CHO-K1 cells, Fluo-8 calcium fluorescence; activation, % at 3 µM; CHO-K1 hM5 cells; 0% DMSO wells, 100% maximal acetylcholine response; AID 624037, 2012; Muscarinic acetylcholine receptor M5 (Homo sapiens), P08912; 360,000 tested, 0.19% active;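 active = activation above the run's mean over test compounds plus 3 SD, cut at about 23% in these data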;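 note: signal is peak over basal fluorescence ratio across the kinetic read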
CHRM4 agonist – human M4 muscarinic receptor agonists, primary screen, CHO-K1 cells, Fluo-8 calcium fluorescence | Muscarinic acetylcholine receptor M4 (Homo sapiens), P08173 | CHO-K1 hM4/Gqi5; vehicle 0%, full acetylcholine response 100% | 360,000 tested, 0.14% active | activation, % at 3 µM;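 active = activation above the run mean over all test wells plus 3 SD, cut at about 32% in these data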;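 note: peak over basal fluorescence ratio per well then scaled between controls; 0% = DMSO wells and 100% = acetylcholine at EC100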
M5 PAM – human M5 muscarinic receptor positive allosteric modulators, primary screen, CHO-K1 cells, Fluo-8 calcium fluorescence. 360,000 tested, 0.3% active. activation, % at 3 µM. Muscarinic acetylcholine receptor M5 (Homo sapiens), P08912. CHO-K1 hM5, ACh EC20 PAM; 0% = ACh EC20, 100% = ACh EC100;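 active = activation above the run cutoff, the mean activation of all test compounds plus 3 SD, cut at about 18% in these data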
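System: CHO-K1 hM5 cells. Reagent: acetylcholine, EC20 level. Compound dosing: single dose, 3 µM nominal final test concentration. Timing: Post-acetylcholine fluorescence recording 140 s. Detection: Fluo-8 calcium fluorescence. Read-out: % activation, ACh-normalized. Benchmarks: ACh EC20 and EC100 wells. Repeats: singlicate, one well per test compound.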
An asterisk follows results filed as active.

SMILES | M4 antag | M4 PAM | M5 antag | CHRM5 agonist | CHRM4 agonist | M5 PAM
CCN(CC)c1ccc(/C=C/[N+](=O)[O-])cc1 | 29* | -28 | 90* | 96* | 71* | -31
Oc1ccc(-[n+]2c(-c3ccccc3)cc(-c3ccccc3)cc2-c2ccccc2)cc1 | 54* | -12 | 13 | -10 | 3 | -31
O=C(CCC(=O)N1C[C@H]2C[C@@H](C1)c1cccc(=O)n1C2)NCc1cccc(C(F)(F)F)c1 | 99* | -17 | 4 | 1 | -1 | 0
O=c1cccc2n1CC1CNCC2C1 (configuration not stated) | 5 | -3 | 2 | 1 | 2 | -3
Brc1ccc2c(c1)C(OC1CN3CCC1CC3)c1ccccc1CS2 (configuration not stated) | 100* | -41 | 100* | -1 | 10 | -19
CN1C(=O)CCC2(C)C1=CCC1C2CCC2(C)C1CCC2(C)O (configuration not stated) | -4 | 13 | -7 | 4 | 2 | 18*
OC(Cn1c2ccccc2c2ccccc21)C[n+]1cccc2ccccc21 (configuration not stated) | 40* | -27 | 58* | -13 | 0 | -22
O=P(O)(O)CN1CCNCCN(CP(=O)(O)O)CCNCC1 | -11 | 1 | 10 | 1 | 0 | -11
Cc1ccnc(NC(=O)CCCc2ccc(N(CCCl)CCCl)cc2)n1 | 4 | 2 | 10 | 3 | 1 | -3
CS(=O)(=O)c1ccc(C2=C(CNC(=O)c3ccncc3)[C@H]3CC[C@@H](C2)N3Cc2ccco2)cc1 | -2 | -6 | 3 | 0 | 2 | 1
COC(=O)c1cn(C(=O)c2cccc3ccccc23)c2ccccc12 | 5 | -13 | 11 | 3 | -1 | -4
COC(=O)C1C2c3ccccc3C(c3ccccc32)C1(C)C(=O)OC (configuration not stated) | 0 | 14 | 3 | -3 | -2 | -6
Cc1nn(Cc2ccc(Cl)cc2Cl)c(Cl)c1C(=O)O | -12 | 21* | -14 | 4 | 2 | 11
Cc1ccc2nsnc2c1-n1c(C)nc2ccccc2c1=O | 14 | 30* | -7 | 3 | 1 | 10
COc1ccc(C(=O)CC2(CC(=O)c3ccc(OC)cc3)C(=O)N(C)C(=O)N(C)C2=O)cc1 | 6 | -2 | -5 | 0 | 0 | 3
COC(=O)C1=C(c2ccccc2)C[C@@H]2CC[C@H]1N2C | 21 | -20 | 63* | -11 | 1 | -39
CC(=O)N1CCC(N2CCCC(C(=O)c3cccc(Cl)c3)C2)CC1 (configuration not stated) | 27* | -21 | 18 | -10 | 1 | -16
Nc1ccc2ccc3cccc[n+]3c2c1 | 19 | -9 | -3 | 27* | 22 | -3
O=C(NC1CN2CCC1CC2)c1cccc(Cl)c1 (configuration not stated) | 0 | -3 | 3 | -9 | 0 | 2
COc1ccc(Cl)cc1C(=O)C1CCCN(Cc2cnc(C)s2)C1 (configuration not stated) | -4 | -5 | 2 | -8 | 2 | 3
O=c1[nH]c2ccccc2n1C1CCN(Cc2ccc(-c3nc4ccc(F)cc4nc3-c3ccccc3)cc2)CC1 | 2 | -1 | 13 | 7 | 3 | -13
Oc1c(Br)c(Br)c(Br)c(Br)c1Br | -7 | 4 | 20 | 3 | 9 | -11
N#CC(C#N)=NNc1ccc(-n2ccc(C(F)(F)F)n2)cc1 | 8 | -3 | 30* | 14 | 16 | -21
CCC1(C)OC(c2ccccc2)=C/C(=C/C=C2C(=O)NC(=O)NC2=O)O1 (configuration not stated) | 10 | -10 | 5 | 61* | 16 | -19
CCC1(c2cccc(O)c2)CCCCN(C)C1 (configuration not stated) | -2 | -5 | 3 | -1 | 0 | -5
SMILES | M4 antag | M4 PAM | M5 antag | CHRM5 agonist | CHRM4 agonist | M5 PAM
CC1=C[C@@H]2c3cccc4[nH]cc(c34)C[C@H]2N(C)C1 | 57* | -16 | 2 | -7 | 2 | -14
COc1ccc2[nH]c(C)c(CCNCc3cc(OC)c(OC)c(OC)c3)c2c1 | -6 | 6 | 1 | -1 | 2 | 7
CCC(=NCc1ccco1)c1c(O)n(-c2ccc(OC)cc2)c(=O)[nH]c1=O | -5 | 4 | 10 | 7 | 1 | -7
CCCC[n+]1cc(/N=C(\[O-])OC)on1 | 4 | 1 | -2 | -2 | 1 | 36*
C#CC[N+]1(C)[C@@H]2CC[C@H]1CC(OC(=O)C(CO)c1ccccc1)C2 (some centres not stated) | 99* | -19 | 98* | -9 | 1 | -21
O=C(NC1CCCCC1)N1Cc2cc(N3CCOCC3)ccc2-n2nncc2C1 | -13 | 6 | -9 | 3 | -2 | 7
OCC[N+]12CCC(CC1)C(C(O)(c1ccccc1)c1ccccc1)C2 (configuration not stated) | -3 | -33 | 6 | -18 | 0 | -9
CC(C)(C)P(=O)(N1CCOCC1)N1CCOCC1 | 0 | 1 | 8 | 2 | 3 | -3
COc1cc(/C=C(/C)[N+](=O)[O-])ccc1OCc1ccccc1Cl | 29* | -11 | 27* | -2 | 1 | 2
CNC(C(=O)c1ccccc1)C(OC(C)=O)c1cccc([N+](=O)[O-])c1 (configuration not stated) | -1 | -10 | 6 | -5 | 3 | -3
CCN1C(=O)CC(c2cccnc2)=Nc2ccccc21 | 2 | -6 | -2 | 5 | 2 | 19*
O=C(OC1CCN(CCCl)CC1)C(c1ccccc1)c1ccccc1 | 57* | -18 | 64* | -1 | 2 | -19
c1ccc2c[n+](CCCCCCCCCC[n+]3ccc4ccccc4c3)ccc2c1 | 27* | -10 | 3 | -7 | 1 | -16
O=C1OC(c2ccc(Br)cc2)=N/C1=C\N1CC2CC(C1)c1cccc(=O)n1C2 (configuration not stated) | 5 | -6 | -1 | -12 | 0 | 4
CC(C)(C)c1ccc(C(=O)C2CCCN(C3CCC3)C2)cc1 (configuration not stated) | 32* | -24 | 6 | -15 | 2 | -1
COc1ccc(-n2c(O)c(/C=C/C=Nc3ccccc3)c(=O)[nH]c2=O)cc1 | 15 | -9 | 15 | 24* | 24 | -14
S=P1(Oc2ccccc2)Nc2ccccc2N1 | -5 | 0 | 4 | 1 | 1 | -1
CC1OC(OC2CC(O)C3(CO)C4C(O)CC5(C)C(C6=CC(=O)OC6)CCC5(O)C4CCC3(O)C2)C(O)C(O)C1O (configuration not stated) | -7 | 9 | -2 | 3 | 0 | 1
CCN1CCN(CC(c2ccccc2)c2ccccc2)CC1 | 21 | -11 | 36* | -20 | 2 | -34

Screening results deposited in PubChem by The Scripps Research Institute Molecular Screening Center.
